Data set [1] has as its target T1, Amine oxidase [flavin-containing] A (Homo sapiens, UniProt P21397).
T1 sequence (P21397 whole entry): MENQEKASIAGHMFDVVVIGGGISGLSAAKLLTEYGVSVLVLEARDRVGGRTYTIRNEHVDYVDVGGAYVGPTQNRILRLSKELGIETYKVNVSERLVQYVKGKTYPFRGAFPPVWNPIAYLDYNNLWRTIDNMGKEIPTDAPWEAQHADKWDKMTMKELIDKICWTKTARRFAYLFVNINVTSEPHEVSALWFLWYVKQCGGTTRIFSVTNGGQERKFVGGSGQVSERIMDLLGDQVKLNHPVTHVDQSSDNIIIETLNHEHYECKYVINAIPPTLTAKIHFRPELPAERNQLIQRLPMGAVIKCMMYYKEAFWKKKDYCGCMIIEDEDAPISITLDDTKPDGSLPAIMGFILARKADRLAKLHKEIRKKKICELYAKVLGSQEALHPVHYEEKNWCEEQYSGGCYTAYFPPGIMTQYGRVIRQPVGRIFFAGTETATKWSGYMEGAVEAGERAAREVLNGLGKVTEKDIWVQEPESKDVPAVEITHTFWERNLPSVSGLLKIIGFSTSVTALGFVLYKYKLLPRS
In words: Inhibition of recombinant human MAO-A using kynuramine as substrate by fluorescence spectrophotometry.

The species entered for a further data set is Homo sapiens. In words: Selectivity index, ratio of IC50 for recombinant human MAO-A to IC50 for recombinant human MAO-B. Put shortly: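 Ratio of IC50 for MAO-A to IC50 for MAO-B. Each IC50 is the mean of triplicate fluorometric kynuramine-oxidation determinations on the recombinant human enzymes.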
The target of data set [2] is T2, Amine oxidase [flavin-containing] B (Homo sapiens, UniProt P27338).
T2 sequence (P27338 whole entry): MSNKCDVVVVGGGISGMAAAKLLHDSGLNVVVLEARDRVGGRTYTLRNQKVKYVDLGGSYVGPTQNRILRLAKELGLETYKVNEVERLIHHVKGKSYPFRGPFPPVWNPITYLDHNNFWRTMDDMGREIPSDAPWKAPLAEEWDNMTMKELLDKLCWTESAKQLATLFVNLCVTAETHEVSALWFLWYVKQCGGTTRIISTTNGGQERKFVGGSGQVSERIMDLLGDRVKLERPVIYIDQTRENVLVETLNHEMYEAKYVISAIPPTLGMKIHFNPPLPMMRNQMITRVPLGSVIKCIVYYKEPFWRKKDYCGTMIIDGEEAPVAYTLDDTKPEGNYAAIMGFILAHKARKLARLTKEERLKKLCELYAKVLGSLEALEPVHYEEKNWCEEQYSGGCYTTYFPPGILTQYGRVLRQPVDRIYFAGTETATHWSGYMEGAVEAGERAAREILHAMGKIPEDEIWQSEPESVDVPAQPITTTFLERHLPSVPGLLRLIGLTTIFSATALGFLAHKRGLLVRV
Briefly: Inhibition of recombinant human MAO-B using kynuramine as substrate by fluorescence spectrophotometry.

Data set [3] has as its target T2, Amine oxidase [flavin-containing] B. In words: Reversible inhibition of recombinant human MAO-B assessed as residual activity pre-incubated at 4 times IC50 for 15 mins followed by dialysis for 24 hrs and subsequent kynuramine addition measured after 20 mins by fluorescence spectrophotometric analysis relative to untreated control. Put shortly: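 Recombinant MAO-B is preincubated with inhibitor for 15 min at 37 °C, then dialysed for 24 h at 4 °C. It is then diluted two-fold by adding kynuramine (50 final) and incubated 20 min at 37 °C. 4-Hydroxyquinoline is read fluorometrically. Residual activity is compared with an inhibitor-free dialysed control; triplicates, mean ± SD. (R)-Deprenyl is run the same way.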

The target is the same in data set [4]. In words: Reversible inhibition of recombinant human MAO-B assessed as residual activity pre-incubated at 4 times IC50 for 15 mins followed by kynuramine addition measured after 20 mins by fluorescence spectrophotometric analysis relative to untreated control. Put shortly:
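Recombinant MAO-B is preincubated with inhibitor for 15 min at 37 °C without dialysis. It is then diluted two-fold by adding kynuramine (50 final) and incubated 20 min at 37 °C. 4-Hydroxyquinoline is measured fluorometrically. Residual rate is compared with control; triplicates, mean ± SD.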

Regarding `O=[N+]([O-])/C=C/c1cccc(OCc2cccc(F)c2)c1`, the IC50 is 4.2 µM in data set [1] and 103 nM in data set [2]. For the same compound, in the data set listed under Homo sapiens, the Ratio IC50 amounted to 41.

For `O=[N+]([O-])/C=C/c1cccc(OCc2ccc(F)cc2)c1`, the Activity came out at 38% in data set [3] and 37% in data set [4]. Besides, the IC50 in data set [1] was 6.46 µM; in data set [2] it was 39 nM. Besides, the Ratio IC50 in the data set listed under Homo sapiens is 166.

Consider `O=[N+]([O-])/C=C/c1cccc(OCc2ccc(Cl)cc2)c1`, for which the 50% inhibitory concentration (IC50) in data set [1] came to 7.59 µM; in data set [2], 144 nM. Also, the Ratio IC50 in the data set filed under Homo sapiens amounted to 53.

In the case of `O=[N+]([O-])/C=C/c1cccc(OCc2cccc(Cl)c2)c1`, the IC50 is 3.52 µM in data set [1] and 105 nM in data set [2]. The Ratio IC50 in the data set filed under Homo sapiens is 34.

Turning to `O=[N+]([O-])/C=C/c1cccc(OCc2ccc(Br)cc2)c1`, the IC50 in data set [1] was more than 100 µM; in data set [2], more than 100000 nM.

In the case of `Cc1ccc(COc2cccc(/C=C/[N+](=O)[O-])c2)cc1`, the IC50 in data set [1] turned out to be 9.36 µM; in data set [2], 192 nM. The Ratio IC50 in the data set listed under Homo sapiens turned out to be 49.

For `Cc1cccc(COc2cccc(/C=C/[N+](=O)[O-])c2)c1`, the IC50 in data set [1] was found to be 11.8 µM; in data set [2], 565 nM. Moreover, the Ratio IC50 in the data set listed under Homo sapiens worked out at 21.

As to `O=[N+]([O-])/C=C/c1cccc(OCc2cccc(C(F)(F)F)c2)c1`, the IC50 turned out to be 8.78 µM in data set [1] and 273 nM in data set [2]. In addition, in the data set listed under Homo sapiens, the Ratio IC50 worked out at 32.

As to `O=[N+]([O-])/C=C/c1cccc(OCc2ccccc2)c1`, the IC50 in data set [1] was found to be 3.65 µM; in data set [2], 85 nM. The Ratio IC50 in the data set filed under Homo sapiens came to 43.

In the case of `O=[N+]([O-])/C=C/c1cccc(OCc2ccc(C(F)(F)F)cc2)c1`, the IC50 in data set [1] amounted to 6.6 µM; in data set [2], 106 nM. Also, the Ratio IC50 in the data set listed under Homo sapiens came to 62.

`O=[N+]([O-])/C=C/c1cccc(OCc2cccc(Br)c2)c1`: the IC50 in data set [1] stood at 6.63 µM; in data set [2], 262 nM. Moreover, the Ratio IC50 in the data set listed under Homo sapiens is 25.
